Data set [1] deals with T1, C3a anaphylatoxin chemotactic receptor (Homo sapiens, UniProt Q16581).
T1 sequence (Q16581 whole entry): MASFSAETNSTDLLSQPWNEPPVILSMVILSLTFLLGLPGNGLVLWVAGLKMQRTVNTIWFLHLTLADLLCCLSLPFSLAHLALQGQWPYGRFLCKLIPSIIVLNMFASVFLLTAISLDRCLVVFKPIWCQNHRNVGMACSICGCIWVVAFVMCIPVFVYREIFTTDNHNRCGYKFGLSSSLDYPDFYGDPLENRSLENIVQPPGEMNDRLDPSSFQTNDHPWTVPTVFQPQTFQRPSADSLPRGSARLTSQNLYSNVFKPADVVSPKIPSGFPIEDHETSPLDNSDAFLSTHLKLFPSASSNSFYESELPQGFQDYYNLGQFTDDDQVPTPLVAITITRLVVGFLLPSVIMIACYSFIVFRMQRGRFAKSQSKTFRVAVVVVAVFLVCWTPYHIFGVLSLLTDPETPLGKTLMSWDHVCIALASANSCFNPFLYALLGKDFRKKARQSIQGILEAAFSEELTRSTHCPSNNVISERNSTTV
Briefly: (§1) Displacement of [125I]C3a from human C3a receptor expressed in HMC1 cells co-expressing aequorin. Type of data set: cell-based. Put shortly:
(§2)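 Scintillation proximity assay used wheat germ agglutinin beads and membranes from HMC-1 cells co-expressing Aequorin and human C3aR. Test compound was added at various concentrations with 0.02 nM ¹²⁵I-C3a in 50 mM Tris/2 mM MgCl₂/0.5% BSA. Non-specific binding was defined with 1 nM C3a. Plates were incubated 3 h at rt and read by scintillation counting. Values are means of three experiments.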

Data set [2] is described as follows: Clearance in rat microsomes. It counts as ADME, Liver, Microsome.
In another data set the test system is Hepatocyte. Nature of the data set: Clearance in rat hepatocytes. Type of data set: ADME, cell-based, Liver.
The nature of data set [3]: Oral bioavailability in rat at 1 mg/kg. It counts as ADME, organism-based. Particulars: in vivo. Put shortly:
(§3)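 Male rats received a single oral or iv dose of 1 mg/kg.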

Data set [4] in a line: Elimination half life in rat at 1 mg/kg, iv and 1 mg/kg, po. Type of data set: ADME, organism-based. Conditions: in vivo. Put shortly: as §3
Data set [5] in a line: Permeability across Caco-2 cells. Type of data set: ADME, cell-based. Conditions: human, read-out: permeability.
Data set [6] has as its target T1, C3a anaphylatoxin chemotactic receptor. Nature of the data set: Agonist activity at human C3a receptor expressed in HMC1 cells co-expressing aequorin. It counts as functional, cell-based. Put shortly: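 They were then diluted fourfold and held 1 h at 37 °C. Compound was injected at 1% DMSO final. Luminescence was recorded for 30 s right after injection. Maximal signal was set with 50 nM C3a.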

Data set [7] shares this target. Briefly: Antagonist activity at human C3a receptor expressed in HMC1 cells co-expressing aequorin. It counts as functional, cell-based. The essentials:
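Aequorin/human C3aR HMC-1 cells were loaded with coelenterazine for 2 h. They were then plated and pre-treated with compound dilutions for 1 h at 37 °C, 1% DMSO. C3a agonist was then injected at 5 nM final. Light emission was the read-out.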

The target in data set [8] is T2, C3a anaphylatoxin chemotactic receptor (Homo sapiens) (UniProt Q16581).
T2 sequence (whole entry): T1 sequence (Q16581 whole entry)
The description is as §1. Type of data set: cell-based. Put shortly: as §2

Structures are written as SMILES. Active and inactive are the calls of the source. No cut-off for these calls is given here.

This note sets out measurements from ChEMBL document CHEMBL1148022, “Discovery of new C3aR ligands. Part 2: amino-piperidine derivatives” (Bioorg Med Chem Lett, 2007).

What is called IC50 is the concentration needed to halve the response being measured. The low end stands for inhibition by little substance, the high end for a need for much substance. The term bioavailability denotes the share of a dose that reaches the circulation, judged against a reference dose that is usually intravenous. The half-life is the time in which the quantity being followed falls by half. As usually defined, the EC50 is the midpoint of the concentration-response curve.

Compound `O=C(NC1CCN(C(=O)CCc2cccnc2)CC1)C(CC1CCCCC1)c1ccccc1` (stereo not drawn) showed an IC50 in data set [1] of 0.794 µM. For the same compound, the figures for the CL (in data set [2]; with Hepatocyte) were 500 µL/min and 44 µL/min, respectively. The compound further gave a bioavailability in data set [3] of 1%. The half-life in [4] was 42 min.

On to `O=C(NC1CCN(C(=O)CCc2cccnc2)CC1)C(c1ccccc1)C1CCCCC1` (single isomer, unassigned; epimer B), for which, in data set [1], the IC50 is 0.316 µM.

The compound `O=C(NC1CCN(C(=O)CCc2ccccc2F)CC1)C(c1ccccc1)C1CCCCC1` (stereo not drawn) showed an IC50 in data set [1] of 2 µM.

`O=C(NC1CCN(C(=O)CCc2cccnc2)CC1)C(c1ccc([N+](=O)[O-])cc1)C1CCCCC1` (stereo not drawn) showed an IC50 in [1] of 0.316 µM. Against the preceding compound, the IC50 is about 6.3-fold lower.

`Cc1cc(C)cc(C(C(=O)NC2CCN(C(=O)CCc3cccnc3)CC2)C2CCCCC2)c1` (stereo not drawn) had an IC50 in data set [1] of 0.126 µM.

`O=C(NC1CCN(C(=O)/C=C/c2ccccc2F)CC1)C(c1ccccc1)C1CCCCC1` (stereo not drawn) had an IC50 in data set [1] of 12.6 µM. Compared with the last compound, the IC50 is about 100-fold higher.

In data set [1], `O=C(NC1CCN(C(=O)/C=C/c2cccnc2)CC1)C(c1ccccc1)C1CCCCC1` (stereo not drawn) had an IC50 of 1 µM. The values for the CL (in [2]; with Hepatocyte) were 238 µL/min and 26 µL/min, respectively. The Papp in data set [5] came out at 8.5 ×10⁻⁶ cm/s. The same compound returned a bioavailability in data set [3] of 7%. This compound also showed a half-life in data set [4] of 18 min.

In turn, `CC1(C)CCC(C(C(=O)NC2CCN(C(=O)CCc3cccnc3)CC2)c2ccccc2)CC1` (stereo not drawn) showed an IC50 in data set [1] of 1 µM.

In [1], `O=C(NC1CCN(C(=O)CCc2cccnc2)CC1)C(c1cc(F)c(F)c(F)c1)C1CCCCC1` (stereo not drawn) had an IC50 of 0.1 µM. Further, the CL in [2] came to 609 µL/min; with Hepatocyte, 17 µL/min. Moreover, the bioavailability in data set [3] is 0%. The half-life in [4] is 18 min. The EC50 in [6] was 0.794 µM.

Take `O=C(NC1CCN(C(=O)CCc2cccnc2)CC1)C(c1ccccc1)c1ccccc1`: the values for the IC50 in data set [1] and in data set [7] were 12.6 µM and 3.16 µM, respectively. The CL in data set [2] worked out at 500 µL/min; with Hepatocyte it was 21 µL/min. In addition, in data set [5], the Papp turned out to be 8.5 ×10⁻⁶ cm/s. The bioavailability in [3] is 5%. The compound further gave a half-life in data set [4] of 6 min.

For `O=C(NC1CCN(C(=O)CCc2cccnc2)CC1)C(c1ccccc1)C1CCCC1` (stereo not drawn), in [1], the IC50 is 0.794 µM.

With `O=C(NC1CCN(C(=O)CCc2cccnc2)CC1)C(c1ccc2ccccc2c1)C1CCCCC1` (stereo not drawn), the IC50 in data set [1] is 0.794 µM. In addition, in data set [2], the CL was determined as 585 µL/min. In addition, the bioavailability in data set [3] turned out to be 9%. In data set [4], this compound showed a half-life of 30 min. In addition, a half-maximal effect in data set [6] (EC50) was put at 1.58 µM.

In turn, `O=C(NC1CCN(C(=O)CCc2cccnc2)CC1)C(c1ccccc1)C1CCC(F)(F)CC1` (stereo not drawn) gave an IC50 in [1] of 0.631 µM. Besides, the CL in data set [2] was found to be 170 µL/min. The Papp in data set [5] stood at 16 ×10⁻⁶ cm/s. In data set [3], this compound registered a bioavailability of 2%. In [4], the half-life is 18 min.

Compound `O=C(NC1CCN(C(=O)CCc2cccnc2)CC1)C(c1ccccc1)C1CCCCC1` (single isomer, unassigned; epimer A) had an IC50 in [1] of 5.01 µM.

Turning to `O=C(NC1CCN(C(=O)CCc2ccccn2)CC1)C1c2cc(Cl)ccc2Oc2ccc(Cl)cc21`, the “Log IC50” value in data set [8] was “inactive”.

On to `Cc1cncc(/C=C/C(=O)N2CCC(NC(=O)C(c3ccccc3)C3CCCCC3)CC2)c1` (stereo not drawn), for which the IC50 in data set [1] was 50.1 µM. The CL stood at 175 µL/min in [2] and 21 µL/min in the data set with Hepatocyte. In addition, the Papp in data set [5] was 7.9 ×10⁻⁶ cm/s. In data set [3], the bioavailability stood at 3%. In data set [4], this compound gave a half-life of 18 min.

For `O=C(NC1CCN(C(=O)Cc2cccc(F)c2F)CC1)C(c1ccccc1)C1CCCCC1` (stereo not drawn), the IC50 in data set [1] is 10 µM.

Regarding `O=C(NC1CCN(C(=O)CCc2cccnc2)CC1)C(c1ccsc1)C1CCCCC1` (stereo not drawn), in data set [1], the IC50 is 0.2 µM. This IC50 lies about 50-fold lower than the previous one.

Regarding `O=C(NC1CCN(C(=O)CCc2ccncc2)CC1)C1c2cc(Cl)ccc2Oc2ccc(Cl)cc21`, the “Log IC50” value in data set [8] was “inactive”.

The compound `O=C(NC1CCN(C(=O)CCc2cccnc2)CC1)C(c1ccccc1)C1CC=CC1` (stereo not drawn) gave an IC50 in [1] of 3.16 µM.

For the compound `Cc1ccccc1C(C(=O)NC1CCN(C(=O)CCc2cccnc2)CC1)C1CCCCC1` (stereo not drawn), in data set [1], the IC50 is 2.51 µM.

In turn, `O=C(NC1CCN(C(=O)CCc2cccnc2)CC1)C(c1ccc(Cl)cc1)C1CCCCC1` (stereo not drawn) had an IC50 in data set [1] of 0.2 µM. Further, the CL in data set [2] was 500 µL/min; with Hepatocyte, 28 µL/min. The Papp in data set [5] amounted to 10 ×10⁻⁶ cm/s. For the same compound, in data set [3], the bioavailability amounted to 0%. For the same compound, the half-life in data set [4] was 18 min.

On to `O=C(NC1CCN(C(=O)CCc2cccnc2)CC1)C(c1ccc(Cl)cc1)c1ccc(Cl)cc1`, for which the IC50 in data set [1] was 20 µM. Moreover, in data set [2], the CL turned out to be 175 µL/min. Moreover, the Papp in data set [5] was found to be 6.3 ×10⁻⁶ cm/s. In data set [3], the bioavailability is 0%. Also, the half-life in data set [4] was 24 min.

In data set [1], `COc1ccc(C(C(=O)NC2CCN(C(=O)CCc3cccnc3)CC2)C2CCCCC2)cc1` (stereo not drawn) showed an IC50 of 0.631 µM.

For `O=C(NC1CCN(C(=O)CCc2cccnc2)CC1)C(c1ccc(F)cc1)C1CCCCC1` (stereo not drawn), the IC50 in data set [1] was 0.158 µM.

In data set [1], `O=C(NC1CCN(C(=O)CCc2cccnc2)CC1)C1c2ccccc2Cc2ccccc21` gave an IC50 of 79.4 µM.

Turning to `Cc1ccc(C(C(=O)NC2CCN(C(=O)CCc3cccnc3)CC2)C2CCCCC2)cc1` (stereo not drawn), the IC50 in data set [1] is 0.794 µM.

`O=C(NC1CCN(C(=O)CCc2ccc(F)nc2)CC1)C(c1ccccc1)C1CCCCC1` (stereo not drawn) gave an IC50 in [1] of 1.26 µM. Also, the CL in [2] amounted to 782 µL/min. Also, in data set [5], the Papp stood at 19 ×10⁻⁶ cm/s. In [3], this compound had a bioavailability of 0%. The half-life in [4] is 18 min.

`O=C(NC1CCN(C(=O)CCc2cccnc2)CC1)/C(=C/C1CCCCC1)c1ccccc1` showed an IC50 in data set [1] of 25.1 µM.

Take `O=C(NC1CCN(C(=O)CCc2cccnc2)CC1)C(c1ccccc1)C1CCCCC1` (stereo not drawn): the IC50 in data set [1] was 0.794 µM. Besides, the CL in data set [2] was 500 µL/min; in the data set with Hepatocyte, 33 µL/min. In data set [5], the Papp stood at 12 ×10⁻⁶ cm/s. For the same compound, the bioavailability in data set [3] came out at 5%. Moreover, in data set [4], the half-life is 12 min. The same compound had an EC50 in data set [6] of 2 µM.

`CC1(C)CC(C(C(=O)NC2CCN(C(=O)CCc3cccnc3)CC2)c2ccccc2)CC(C)(C)C1` (stereo not drawn) gave an IC50 in [1] of 63.1 µM.

Regarding `O=C(NC1CCN(C(=O)CCc2cccnc2F)CC1)C(c1ccccc1)C1CCCCC1` (stereo not drawn), the IC50 in [1] was 0.0316 µM. In [6], the EC50 was 0.2 µM.

Consider `COc1ncccc1CCC(=O)N1CCC(NC(=O)C(c2ccccc2)C2CCCCC2)CC1` (stereo not drawn), for which the IC50 in data set [1] is 15.8 µM.

For `O=C(NC1CCN(C(=O)CCc2cccnc2)CC1)C1c2cc(Cl)ccc2Oc2ccc(Cl)cc21`, the IC50 in [1] is 1.58 µM; in data set [7], 0.631 µM.

In the case of `Cc1cccc(C(C(=O)NC2CCN(C(=O)CCc3cccnc3)CC2)C2CCCCC2)c1` (stereo not drawn), in [1], the IC50 was 0.0794 µM.

Consider `O=C(NC1CCN(C(=O)CCc2cccnc2)CC1)C(C1CCCCC1)C1CCCCC1`, for which, in data set [1], the IC50 was 1 µM. This compound yielded a CL in data set [2] of 675 µL/min. In data set [3], this compound showed a bioavailability of 6%. In data set [4], this compound showed a half-life of 12 min.
